Experiments:
[1] = molecular target: Transthyretin (Homo sapiens) (UniProt P02766); assay: Percentage of WT-TTR (3.6 uM) amyloid fibril formation at pH 4.4 upon incubation with the compound (7.2 uM); compound is unstable
Summary of the method: (§1)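 WT-TTR (7.2 µM, 0.4 mg/mL) in 10 mM phosphate pH 7.2, 100 mM KCl, 1 mM EDTA was preincubated 30 min at 37 °C with inhibitor added from a 1.44 mM DMSO stock. An equal volume of 200 mM acetate pH 4.2 brought the sample to pH 4.4 (3.6 µM TTR, 7.2 µM compound final). Left 72 h at 37 °C, vortexed, turbidity read at 350 and 400 or 500 nm. Run in duplicate or triplicate.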

[2] = molecular target: Transthyretin (Homo sapiens) (UniProt P02766); assay: Percentage compound remaining at the conclusion of the acid-mediated fibril formation assay (72 h), assay conditions compound (7.2 uM), WT-TTR (3.6 uM, pH 4.4, 37C)
Summary of the method: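 Compound at 7.2 µM was incubated in the dark with or without 3.6 µM WT-TTR under acid fibril conditions (pH 4.4, 37 °C, 72 h). Analytical RP-HPLC peak area of the compound at the end was compared with the area at the start. Measurement error stated as 4%.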

[3] = molecular target: Transthyretin (Homo sapiens) (UniProt P02766); assay: Percentage compound remaining at the conclusion of the acid-mediated fibril formation assay (72 h), assay conditions compound (7.2 uM), WT-TTR (3.6 uM, pH 7.2, 37C)
Summary of the method: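 Compound at 7.2 µM was incubated in the dark with 3.6 µM WT-TTR at 37 °C for 72 h, with the buffer held at pH 7.2. Analytical RP-HPLC peak area of the compound at the end was compared with the area at the start.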

[4] = molecular target: Transthyretin (Homo sapiens) (UniProt P02766); assay: Percentage of WT-TTR (3.6 uM) amyloid fibril formation at pH 4.4 upon incubation with the compound (7.2 uM); summary of the method: as §1
[5] = molecular target: Transthyretin (Homo sapiens) (UniProt P02766); assay: Binding stoichiometry to TTR in human blood plasma determined by antibody capture/HPLC method; assay type: cell-free
Summary of the method: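 Human blood plasma spiked to 10.8 µM test compound from a 2.16 mM DMSO stock and incubated 24 h at 37 °C. Plasma was precleared with plain Sepharose for 1 h at 4 °C, then split into three aliquots for anti-TTR antibody-resin capture (20 min, 4 °C) in 10 mM Tris pH 8.0, 140 mM NaCl. Resin washed, eluted with 100 mM triethylamine pH 11.5, eluate analysed by HPLC for compound:TTR stoichiometry.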

Structure (SMILES): O=C(O)c1ccccc1/C=N/Oc1ccccc1C(=O)O
- Formation [1]: Unstable

Structure (SMILES): O=C(O)c1ccc(/C=N/Oc2ccccc2C(F)(F)F)cc1
- Activity [2]: 83%
- Activity [3]: 76%
- Formation [4]: 3%
- Binding stoichiometry [5]: 1.38

From ChEMBL document CHEMBL1142707, “Bisaryloxime ethers as potent inhibitors of transthyretin amyloid fibril formation” (J Med Chem, 2005)
